Experiments:
Assay type in all cases: functional
Oryctolagus cuniculus [1] = assay: Number of rabbits convulsed at 0.5 mg/kg, iv out of 1 rabbit tested
Outline: (§1)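 Adult tetrahydrocannabinol-seizure susceptible (THC-SS) rabbits, 2–4 kg, dosed intravenously with cannabinoid in 10% polysorbate 80/90% physiological saline. Presence or absence of behavioral convulsion was recorded within 20 min. Animals were reused for several compounds or doses, with at least 7 days between trials and treatments given in random order. Every rabbit also received 0.05 mg/kg Δ9-THC at least once. Aim was four rabbits per dose.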

Oryctolagus cuniculus [2] = assay: Number of rabbits convulsed at 1 mg/kg, iv out of 4 rabbits tested; outline: as §1
Oryctolagus cuniculus [3] = assay: Number of rabbits convulsed at 2 mg/kg, iv out of 2 rabbits tested; outline: as §1
Oryctolagus cuniculus [4] = assay: Number of rabbits convulsed at 4 mg/kg, iv out of 1 rabbit tested; outline: as §1
Oryctolagus cuniculus [5] = assay: Number of rabbits convulsed at 0.25 mg/kg, iv out of 1 rabbits tested; outline: as §1
Oryctolagus cuniculus [6] = assay: Number of rabbits convulsed at 0.5 mg/kg, iv out of 1 rabbits tested; outline: as §1
Oryctolagus cuniculus [7] = assay: Number of rabbits convulsed at 0.01 mg/kg, iv out of 4 rabbits tested; outline: as §1
Oryctolagus cuniculus [8] = assay: Number of rabbits convulsed at 0.05 mg/kg, iv out of 4 rabbits tested; outline: as §1
Oryctolagus cuniculus [9] = assay: Number of rabbits convulsed at 1 mg/kg, iv out of 1 rabbits tested; outline: as §1
Oryctolagus cuniculus [10] = assay: Number of rabbits convulsed at 0.5 mg/kg, iv out of 4 rabbits tested; outline: as §1
Oryctolagus cuniculus [11] = assay: Number of rabbits convulsed at 0.9 mg/kg, iv out of 3 rabbits tested; outline: as §1
Oryctolagus cuniculus [12] = assay: Number of rabbits convulsed at 20 mg/kg, iv out of 3 rabbits tested; outline: as §1
Oryctolagus cuniculus [13] = assay: Number of rabbits convulsed at 0.1 mg/kg, iv out of 4 rabbits tested; outline: as §1
Oryctolagus cuniculus [14] = assay: Number of rabbits convulsed at 0.005 mg/kg, iv out of 4 rabbits tested; outline: as §1
Oryctolagus cuniculus [15] = assay: Number of rabbits convulsed at 0.1 mg/kg, iv out of 2 rabbits tested; outline: as §1
Oryctolagus cuniculus [16] = assay: Number of rabbits convulsed at 0.5 mg/kg, iv out of 3 rabbits tested; outline: as §1
Oryctolagus cuniculus [17] = assay: Number of rabbits convulsed at 0.9 mg/kg, iv out of 4 rabbits tested; outline: as §1
Oryctolagus cuniculus [18] = assay: Number of rabbits convulsed at 0.1 mg/kg, iv out of 1 rabbits tested; outline: as §1
Oryctolagus cuniculus [19] = assay: Number of rabbits convulsed at 0.9 mg/kg, iv out of 1 rabbits tested; outline: as §1
Oryctolagus cuniculus [20] = assay: Number of rabbits convulsed at 20 mg/kg, iv out of 2 rabbits tested; outline: as §1
Oryctolagus cuniculus [21] = assay: Number of rabbits convulsed at 1 mg/kg, iv out of 3 rabbits tested; outline: as §1
Oryctolagus cuniculus [22] = assay: Number of rabbits convulsed at 10 mg/kg, iv out of 1 rabbit tested; outline: as §1
Oryctolagus cuniculus [23] = assay: Number of rabbits convulsed at 5 mg/kg, iv out of 1 rabbit tested; outline: as §1
Oryctolagus cuniculus [24] = assay: Number of rabbits convulsed at 0.05 mg/kg, iv out of 3 rabbits tested; outline: as §1
Oryctolagus cuniculus [25] = assay: Number of rabbits convulsed at 5 mg/kg, iv out of 1 rabbits tested; outline: as §1
Oryctolagus cuniculus [26] = assay: Number of rabbits convulsed at 10 mg/kg, iv out of 1 rabbits tested; outline: as §1
Oryctolagus cuniculus [27] = assay: Number of rabbits convulsed at 0.25 mg/kg, iv out of 5 rabbits tested; outline: as §1
Oryctolagus cuniculus [28] = assay: Number of rabbits convulsed at 20 mg/kg, iv out of 1 rabbits tested; outline: as §1
Oryctolagus cuniculus [29] = assay: Number of rabbits convulsed at 5 mg/kg, iv out of 4 rabbits tested; outline: as §1
Oryctolagus cuniculus [30] = assay: Number of rabbits convulsed at 0.5 mg/kg, iv out of 7 rabbits tested; outline: as §1
Oryctolagus cuniculus [31] = assay: Number of rabbits convulsed at 0.05 mg/kg, iv out of 2 rabbits tested; outline: as §1
Oryctolagus cuniculus [32] = assay: Number of rabbits convulsed at 15 mg/kg, iv out of 1 rabbit tested; outline: as §1
Oryctolagus cuniculus [33] = assay: Number of rabbits convulsed at 20 mg/kg, iv out of 4 rabbits tested; outline: as §1
Oryctolagus cuniculus [34] = assay: Number of rabbits convulsed at 8 mg/kg, iv out of 2 rabbits tested; outline: as §1
Oryctolagus cuniculus [35] = assay: Number of rabbits convulsed at 8 mg/kg, iv out of 1 rabbit tested; outline: as §1
Oryctolagus cuniculus [36] = assay: Number of rabbits convulsed at 15 mg/kg, iv out of 7 rabbits tested; outline: as §1
Oryctolagus cuniculus [37] = assay: Number of rabbits convulsed at 20 mg/kg, iv out of 6 rabbits tested; outline: as §1
Oryctolagus cuniculus [38] = assay: Number of rabbits convulsed at 10 mg/kg, iv out of 6 rabbits tested; outline: as §1
Oryctolagus cuniculus [39] = assay: Number of rabbits convulsed at 15 mg/kg, iv out of 10 rabbits tested; outline: as §1
Oryctolagus cuniculus [40] = assay: Number of rabbits convulsed at 0.1 mg/kg, iv out of 10 rabbits tested; outline: as §1
Oryctolagus cuniculus [41] = assay: Number of rabbits convulsed at 0.5 mg/kg, iv out of 20 rabbits tested; outline: as §1
Oryctolagus cuniculus [42] = assay: Number of rabbits convulsed at 0.9 mg/kg, iv out of 9 rabbits tested; outline: as §1
Oryctolagus cuniculus [43] = assay: Number of rabbits convulsed at 0.05 mg/kg, iv out of 14 rabbits tested; outline: as §1

CCCCCc1cc(O)c2c(c1)OC(C)(C)c1ccc(CO)cc1-2
No. of rabbits convulsed (Oryctolagus cuniculus [1]): 0 | No. of rabbits convulsed (Oryctolagus cuniculus [2]): 1 | No. of rabbits convulsed (Oryctolagus cuniculus [3]): 2 | No. of rabbits convulsed (Oryctolagus cuniculus [4]): 1

CCCCCc1cc(O)c2c(c1)OC(C)(C)[C@@H]1CC=C(CO)CC21 (some centres not stated)
No. of rabbits convulsed (Oryctolagus cuniculus [5]): 1 | No. of rabbits convulsed (Oryctolagus cuniculus [6]): 1 | No. of rabbits convulsed (Oryctolagus cuniculus [7]): 2 | No. of rabbits convulsed (Oryctolagus cuniculus [8]): 4 | No. of rabbits convulsed (Oryctolagus cuniculus [9]): 1

CCCCCc1cc(O)c2c(c1)OC(C)(C)[C@@H]1C[C@H](O)C(C)=CC21 (some centres not stated)
No. of rabbits convulsed (Oryctolagus cuniculus [7]): 2 | No. of rabbits convulsed (Oryctolagus cuniculus [8]): 4

CCCCCc1cc(O)c2c(c1)OC(C)(C)[C@@H]1CC=C(C=O)CC21 (some centres not stated)
No. of rabbits convulsed (Oryctolagus cuniculus [10]): 4 | No. of rabbits convulsed (Oryctolagus cuniculus [7]): 0 | No. of rabbits convulsed (Oryctolagus cuniculus [8]): 4

CCCCCc1cc(O)c2c(c1)OC(C)(C)C1=C2CCCC1
No. of rabbits convulsed (Oryctolagus cuniculus [11]): 0 | No. of rabbits convulsed (Oryctolagus cuniculus [12]): 1

CCCCCCC(C)(C)c1cc(O)c2c(c1)OC(C)(C)[C@@H]1CCC(=O)CC21 (some centres not stated)
No. of rabbits convulsed (Oryctolagus cuniculus [13]): 4 | No. of rabbits convulsed (Oryctolagus cuniculus [14]): 3 | No. of rabbits convulsed (Oryctolagus cuniculus [7]): 4

CCCCCc1cc(O)c2c(c1)OC(C)(C)C1=C2CC(C)CC1 (configuration not stated)
No. of rabbits convulsed (Oryctolagus cuniculus [15]): 0 | No. of rabbits convulsed (Oryctolagus cuniculus [16]): 2 | No. of rabbits convulsed (Oryctolagus cuniculus [17]): 4

CCCCCc1cc(O)c2c(c1)OC(C)(C)[C@@H]1C[C@@H](O)C(C)=CC21 (some centres not stated)
No. of rabbits convulsed (Oryctolagus cuniculus [18]): 0 | No. of rabbits convulsed (Oryctolagus cuniculus [19]): 0 | No. of rabbits convulsed (Oryctolagus cuniculus [20]): 0

CCCCCc1cc(O)c2c(c1)OC(C)(C)[C@@H]1CC=C(C(=O)O)CC21 (some centres not stated)
No. of rabbits convulsed (Oryctolagus cuniculus [21]): 0 | No. of rabbits convulsed (Oryctolagus cuniculus [22]): 0 | No. of rabbits convulsed (Oryctolagus cuniculus [20]): 2 | No. of rabbits convulsed (Oryctolagus cuniculus [23]): 0

CCCCCC(C)C(C)c1cc(O)c2c(c1)OC(C)(C)[C@@H]1CC=C(C)CC21 (some centres not stated)
No. of rabbits convulsed (Oryctolagus cuniculus [7]): 3 | No. of rabbits convulsed (Oryctolagus cuniculus [24]): 3

CCCCCc1cc(O)c2c(c1)OC(C)(C)[C@@H]1CCC(C)CC21 (some centres not stated)
No. of rabbits convulsed (Oryctolagus cuniculus [18]): 1 | No. of rabbits convulsed (Oryctolagus cuniculus [6]): 1 | No. of rabbits convulsed (Oryctolagus cuniculus [21]): 3 | No. of rabbits convulsed (Oryctolagus cuniculus [25]): 1 | No. of rabbits convulsed (Oryctolagus cuniculus [8]): 2

CCCCC(O)c1cc(O)c2c(c1)OC(C)(C)c1ccc(C)cc1-2 (configuration not stated)
No. of rabbits convulsed (Oryctolagus cuniculus [26]): 0 | No. of rabbits convulsed (Oryctolagus cuniculus [25]): 0

CC1=CC2c3c(O)cc(CCCCCO)cc3OC(C)(C)[C@@H]2CC1 (some centres not stated)
No. of rabbits convulsed (Oryctolagus cuniculus [13]): 4 | No. of rabbits convulsed (Oryctolagus cuniculus [8]): 2

CCCCCc1cc(O)c2c(c1)OC(C)(C)[C@@H]1CCC(CO)=CC21 (some centres not stated)
No. of rabbits convulsed (Oryctolagus cuniculus [13]): 4 | No. of rabbits convulsed (Oryctolagus cuniculus [27]): 5 | No. of rabbits convulsed (Oryctolagus cuniculus [7]): 3 | No. of rabbits convulsed (Oryctolagus cuniculus [8]): 4

CCCCCc1cc(O)c2c(c1)OC(C)(C)[C@@H]1CC=C(C)CC21 (single isomer, unassigned; (+))
No. of rabbits convulsed (Oryctolagus cuniculus [28]): 1 | No. of rabbits convulsed (Oryctolagus cuniculus [29]): 2

CCCCCc1cc(O)c2c(c1)OC(C)(C)[C@@H]1CC=C(C)CC21 (single isomer, unassigned; (-))
No. of rabbits convulsed (Oryctolagus cuniculus [13]): 4 | No. of rabbits convulsed (Oryctolagus cuniculus [30]): 7 | No. of rabbits convulsed (Oryctolagus cuniculus [8]): 2

CC(=O)Oc1cc(OC(C)CCCc2ccccc2)cc2c1[C@@H]1C[C@H](O)CC[C@H]1[C@H](C)N2 (single isomer, unassigned; (-)) [NANTRADOL]
No. of rabbits convulsed (Oryctolagus cuniculus [31]): 2 | No. of rabbits convulsed (Oryctolagus cuniculus [8]): 3

CCCCCc1cc(O)c2c(c1)OC(C)(CCC=C(C)C)C=C2 (configuration not stated) [CANNABICHROMENE]
No. of rabbits convulsed (Oryctolagus cuniculus [32]): 0 | No. of rabbits convulsed (Oryctolagus cuniculus [33]): 1 | No. of rabbits convulsed (Oryctolagus cuniculus [34]): 0

CCCCCc1cc(O)c2c(c1)OC1(C)CCC3C1C2C3(C)C (configuration not stated) [CANNABICYCLOL]
No. of rabbits convulsed (Oryctolagus cuniculus [20]): 0 | No. of rabbits convulsed (Oryctolagus cuniculus [35]): 0

C=C(C)[C@@H]1CCC(C)=C[C@H]1c1c(O)cc(CCCCC)cc1O [CANNABIDIOL]
No. of rabbits convulsed (Oryctolagus cuniculus [36]): 0 | No. of rabbits convulsed (Oryctolagus cuniculus [37]): 0

CCCCCc1cc(O)c2c(c1)OC(C)(C)c1ccc(C)cc1-2 [CANNABINOL]
No. of rabbits convulsed (Oryctolagus cuniculus [38]): 4 | No. of rabbits convulsed (Oryctolagus cuniculus [39]): 10

CCCCCc1cc(O)c2c(c1)OC(C)(C)[C@@H]1CCC(C)=C[C@@H]21 [DRONABINOL]
No. of rabbits convulsed (Oryctolagus cuniculus [40]): 10 | No. of rabbits convulsed (Oryctolagus cuniculus [41]): 20 | No. of rabbits convulsed (Oryctolagus cuniculus [42]): 9 | No. of rabbits convulsed (Oryctolagus cuniculus [26]): 1 | No. of rabbits convulsed (Oryctolagus cuniculus [7]): 0 | No. of rabbits convulsed (Oryctolagus cuniculus [43]): 14

CCCCCc1cc(O)cc(O)c1 [WHILE OLIVETOL]
No. of rabbits convulsed (Oryctolagus cuniculus [33]): 0
